From PubChem BioAssay
Most compounds without a hit are left out; they make up all but 3.5% or so of the library.
ABCB1 inh = human ABCB1 inhibition, ABCG2 as counter-screen. P08183. CCRF-Adr cells, JC-1 efflux, flow cytometry. inhibition, % at 6.6 µM. 190,000 tested, 0.067% active. AID 1326; in the data active means inhibition above about 40%;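 further: 0% = vehicle and 100% = reference inhibitor; higher value means more JC-1 retained so stronger ABCB1 efflux block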
ABCG2 block = inhibitors of human ABCG2 transporter, ABCB1 counter-screen; Q9UNQ0; IgMXP3 cells, JC-1 efflux, flow cytometry; inhibition, % at 6.6 µM; 190,000 tested, 0.1% active; AID 1325;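 active means inhibition above 80%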;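 further: 0% = DMSO and 100% = nicardipine control wells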
Target sequence (Q9UNQ0 whole entry, looked up): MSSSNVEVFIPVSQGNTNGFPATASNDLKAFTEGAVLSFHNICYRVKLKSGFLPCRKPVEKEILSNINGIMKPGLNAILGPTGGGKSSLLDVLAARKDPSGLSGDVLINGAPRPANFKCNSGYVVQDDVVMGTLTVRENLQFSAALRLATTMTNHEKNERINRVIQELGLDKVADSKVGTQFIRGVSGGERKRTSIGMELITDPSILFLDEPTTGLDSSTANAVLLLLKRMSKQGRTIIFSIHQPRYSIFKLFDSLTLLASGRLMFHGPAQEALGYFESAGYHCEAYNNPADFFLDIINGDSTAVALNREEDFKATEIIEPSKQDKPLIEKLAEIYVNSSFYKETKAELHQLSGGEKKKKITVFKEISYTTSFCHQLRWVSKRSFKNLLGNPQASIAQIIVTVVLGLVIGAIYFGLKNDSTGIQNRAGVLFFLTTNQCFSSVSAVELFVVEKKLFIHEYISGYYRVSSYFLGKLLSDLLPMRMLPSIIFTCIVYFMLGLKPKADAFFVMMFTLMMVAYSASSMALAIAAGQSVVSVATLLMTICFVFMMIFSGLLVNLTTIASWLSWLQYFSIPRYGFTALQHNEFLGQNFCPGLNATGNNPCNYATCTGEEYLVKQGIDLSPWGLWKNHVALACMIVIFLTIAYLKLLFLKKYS
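Test system: IgMXP3 cells (ABCG2) mixed with DDAO far-red-labelled CCRF-Adr cells (ABCB1). Reagent: JC-1 transporter substrate. Compound dosing: single test compound dose, 6.6 µM final. Times: 10 min compound exposure, 25 °C. Detection: flow cytometry of retained JC-1 fluorescence. Read-out basis: efflux inhibition in percent versus controls. Controls: nicardipine and DMSO wells.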
WT yeast gro inh = growth inhibition of WT yeast, mitochondrial fusion screen. mitochondrial fusion phenotypic screen, WT strain. inhibition, % at 10 µM. 190,000 tested, 2.1% active; in the data active means inhibition above about 58%; tested in S. cerevisiae
MEKK2 mut-MEK5 = signal of MEK5 binding to mutant human MEKK2 PB1 domain; AID 1530; bead flow cytometry, Alexa488-MEK5 binding to MEKK2 mutant; percent response, % at 10 µM; 290,000 tested, 0.35% active; in the data active means percent response above about 24%, passing the limit was not always enough
MEKK2 WT-MEK5 = raises or lowers MEK5 binding to wildtype human MEKK2 PB1 domain; bead flow cytometry, Alexa488-MEK5 binding to MEKK2 WT; actives lie on both sides; 290,000 tested, 1.1% active; binding response (% of control), % at 10 µM; Q9Y2U5; in the data active means binding response below about 67% or above about 130%
MEKK3 PB1 HTS = MEKK3-MEK5 PB1 interaction, increase or decrease. bead-based flow cytometry, Alexa488-MEK5 binding to MEKK3; actives lie on both sides; 0 = blocked by unlabeled MEK5, 100 = vehicle. AID 1529. binding response (% of control), % at 10 µM. 290,000 tested, 1.4% active;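 active means binding response more than 3 SD above or below the average of its plate-row segment, actives on both sides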;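 further: Alexa488 bead fluorescence after subtracting the streptavidin-only scavenger bead signal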
* hit, by the source's call; x = no result shown; [ ] = remark or other dose.

SMILES	ABCB1 inh	ABCG2 block	WT yeast gro inh	MEKK2 mut-MEK5	MEKK2 WT-MEK5	MEKK3 PB1 HTS
O=[N+]([O-])c1ccc(CSc2nc3ccccc3o2)cc1	1.4	19.6	-7.9	-5.0	91.0	94.0
O=C(O)c1ccc(Cl)c(S(=O)(=O)NCc2ccco2)c1	0.8	3.6	18.9	4.0	99.0	94.0
CSCCC(NS(=O)(=O)c1ccccc1F)C(=O)N1CCCCCCC1 (configuration not stated)	x	x	x	4.0	98.0	96.0
O=C1Nc2cc(C(=O)NCCCN3CCCC3)ccc2S/C1=C\c1ccccc1	x	x	x	18.0	153.0*	105.0
O=C1NC(=S)S/C1=C\c1ccc(SCc2ccccc2)o1	-0.9	-6.0	83.4*	-1.0	90.0	111.0
CC1Cc2ccccc2N1C(=S)NC(=O)c1ccc(Cl)cc1Cl (configuration not stated)	-0.5	-5.6	59.8*	2.0	104.0	102.0
Cc1ccc2sc(NNC(=O)C3COc4ccccc4O3)nc2c1C (configuration not stated)	0.4	4.4	67.2*	-3.0	95.0	101.0
Cc1ccc(S(=O)(=O)N(Cc2ccccc2)Cc2ccco2)cc1	1.1	5.1	76.0*	-3.0	95.0	97.0
COC(=O)c1c(NC(NC(C)=O)C(Cl)(Cl)Cl)sc2c1CCCC2 (configuration not stated)	1.1	5.0	51.0	0.0	101.0	125.0
Cc1nn(C(C)C(=O)NCCCN2CCCCCC2)c(=O)c2cc3sccc3n12 (configuration not stated)	x	x	x	15.0	144.0*	108.0
COc1ccc(CCNC(=O)C2CC3Cn4c(nc5ccccc54)C3N2c2ccccc2)cc1 (configuration not stated)	x	x	x	1.0	102.0	101.0
Cc1ccc2cc(CCNC(=O)c3ccc(Br)o3)c(=O)[nH]c2c1	1.0	5.2	32.1	x	x	x
COc1ccc(C)cc1N1C(=N)/C(=C2/Nc3ccccc3S2)C(c2ccccc2)C1=O (configuration not stated)	2.2	-14.6	84.1*	-1.0	97.0	95.0
O=C(NCc1ccco1)C1CCN(C(=O)c2cc3sccc3n2Cc2ccc(Cl)cc2)CC1	1.6	2.5	61.3*	-3.0	97.0	96.0
CC1CCCN(CC(=O)Nc2ccc(S(=O)(=O)NC3CCCCC3)cc2)C1 (configuration not stated)	0.1	-0.3	98.5*	-2.0	101.0	102.0
Cn1cc(C(c2ccccc2OCC(=O)O)c2cn(C)c3ccccc23)c2ccccc21	x	x	x	11.0	105.0	104.0
CCCc1cc(=O)oc2cc(C)cc(OCC(=O)NCCCN3CCCC3=O)c12	x	x	x	4.0	100.0	102.0
O=C(CSc1ccc(Cl)cc1)NC1CCCC1	0.7	2.2	x	-3.0	95.0	98.0
CCC(=O)NC(c1ccc(C)cc1)c1ccc2cccnc2c1O (configuration not stated)	x	x	x	6.0	110.0	104.0
CC(CCc1ccccc1)NC(=O)C1CCN(S(=O)(=O)c2cnc[nH]2)CC1 (configuration not stated)	0.0	-0.1	3.1	5.0	110.0	109.0
C#Cc1ccc([C@H]2C=C(C(=O)NC3CC3)O[C@@H](OCC)[C@@H]2CCCO)cc1	0.9	1.2	-7.2	5.0	104.0	102.0
CC1=CC(C)(C)[N+](C)=CN1c1ccccc1	0.1	0.1	4.3	-2.0	90.0	92.0
COc1ccc(OC)c(NC(=O)CSc2nnc(NC(=O)c3ccco3)s2)c1	x	x	x	1.0	104.0	101.0
CCCCc1c(C)nc2ccc(Br)cc2c1SCCC#N	1.8	72.9	60.4*	21.0	106.0	101.0
Cc1[nH]c2ccccc2c1/C=N/Nc1ccc([N+](=O)[O-])cc1	8.1	7.3	52.2	43.0	24.0*	91.0
SMILES	ABCB1 inh	ABCG2 block	WT yeast gro inh	MEKK2 mut-MEK5	MEKK2 WT-MEK5	MEKK3 PB1 HTS
CC1CCN(C(=S)c2cn(Cc3cccc(F)c3)c3ccccc23)CC1	-0.8	-4.0	71.3*	-1.0	105.0	104.0
O=C(Nc1ccc(F)cc1)c1ccccc1Oc1ccc(C(F)(F)F)cc1[N+](=O)[O-]	2.2	16.0	65.8*	1.0	110.0	106.0
Cc1ccc(C)c2c(N)c3c(nc12)CCCCC3 (tested in a mixture with another compound)	-0.2	-2.4	10.0	-2.0	94.0	94.0
CC(=O)N/C(=C\c1ccccc1)C(=O)OCc1cc(C)ccc1C	x	x	x	-2.0	100.0	100.0
N#C/C(=C/c1cn(-c2ccccc2)nc1-c1cccc(OCc2ccc(F)cc2)c1)C(=O)NCCCn1ccnc1	0.5	9.0	50.3	3.0	131.0	172.0*
CC[C@@H](C)[C@H](NC(=O)OC(C)(C)C)c1nnc(S(=O)(=O)Cc2cc(C)ccc2C)o1	1.0	1.5	66.1*	2.0	100.0	100.0
CCOC(=O)Cc1csc(NC(=O)c2cccs2)n1	-0.4	17.0	11.0	1.0	98.0	99.0
CCOC(=O)/C(=C\c1ccccc1)C(=O)c1cc(C(C)=O)c(Nc2ccccc2)s1	3.8	9.5	29.9	-10.0	82.0	80.0
CCCOC(=O)c1ccc(Oc2cn[nH]c2-c2ccc(OC)cc2O)cc1	0.5	11.9	78.5*	x	x	x
CS(=O)(=O)Nc1cccc(C2=NN(S(=O)(=O)c3ccc(F)cc3)C(c3cccs3)C2)c1 (configuration not stated)	1.7	2.7	-18.5	6.0	7.0*	103.0
Fc1ccccc1CNc1nc(-c2cccnc2)nc2ccccc12	x	x	x	31.0*	21.0*[inhibitor]	104.0
CNc1ccc(Cl)cc1C(N)=O	x	x	x	-3.0	98.0	98.0
NC(=O)c1ccsc1NC(=O)COC(=O)Cc1cccc2ccccc12	0.8	3.8	78.3*	3.0	104.0	102.0
O=C(Nc1ccc(Cl)c(Cl)c1)O/N=C/c1ccncc1	-0.5	0.6	74.0*	6.0	121.0	108.0
COC(=O)CSc1nc(N)c(C#N)c(-c2ccco2)c1C#N	0.1	1.6	-2.8	-6.0	94.0	93.0
COC(CNC(=O)c1c[nH]c2ccc(S(=O)(=O)N(C)c3ccc(F)cc3)cc2c1=O)OC	x	x	x	3.0	105.0	101.0
Cc1ccc(S(=O)(=O)N2CCCN(C(=O)c3cc4ccccc4[nH]3)CC2)cc1	x	x	x	4.0	100.0	101.0
CN1CCN(C(=S)c2cn(Cc3ccc(Br)cc3)c3ccccc23)CC1	5.0	5.4	78.7*	-14.0	97.0	95.0
COCCCNC(=O)Cn1cnc2sc(C)c(S(=O)(=O)N3CC(C)CC(C)C3)c2c1=O (configuration not stated)	x	x	x	-1.0	98.0	98.0
CCN(CCCNC(=O)Cn1ncc2c([nH]c3ccc(C)cc32)c1=O)c1ccccc1	x	x	x	0.0	102.0	102.0
O=c1cc(CN2CCN(C/C=C/c3ccccc3)CC2)c2cc(O)c(-c3ccccc3)cc2o1	6.0	12.5	84.2*	4.0	125.0	105.0
Cc1nc(NC(=O)CC(C)C)sc1-c1csc(Nc2ccc(Cl)cc2)n1	0.5	3.8	80.7*	1.0	108.0	106.0
Cc1noc2ncnc(Sc3ccccc3Cl)c12	0.3	1.5	98.6*	4.0	98.0	99.0
